Consider 7 compounds from ChEMBL document CHEMBL3585303, “Progress towards small molecule menin-mixed lineage leukemia (MLL) interaction inhibitors with in vivo utility” (Bioorg Med Chem Lett, 2015).

Data set [1] can be described thus: Plasma clearance in rat at 0.2 mg/kg, iv. Type of data set: ADME, organism-based. In outline: (§1)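 Rats received a single IV dose of 0.2 mg/kg, given either as a discrete dose or within an IV cassette study. Reported parameters were plasma clearance CLp (mL/min/kg), T1/2, and volume of distribution at steady state Vss (L/kg).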
Data set [2] is described as follows: Volume of distribution at steady state in rat at 0.2 mg/kg, iv. It counts as ADME, organism-based. The following applies: in vivo, read-out: Vdss. The gist of the method: as §1
A short description of data set [3]: Intrinsic clearance in rat liver microsomes. The conditions noted are these: read-out: CLH. It counts as ADME. (Microsomes from liver hold many membrane-bound enzymes, among them those of drug oxidation.)
The nature of data set [4]: Half life in rat at 0.2 mg/kg, iv. It counts as ADME, organism-based. The following applies: in vivo. The gist of the method: as §1
A short description of data set [5]: Intrinsic clearance in human liver microsomes. It counts as ADME. The following applies: read-out: CLH.
Data set [6] in a line: Unbound fraction in mouse plasma. Type of data set: ADME, cell-free. In outline: (§2)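 Plasma protein binding was determined in human, rat or mouse plasma and reported as the fraction unbound (fu).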
Data set [7] in a line: Unbound fraction in human plasma. It counts as ADME, cell-free. The gist of the method: as §2
Data set [8] is described as follows: Unbound fraction in rat plasma. Type of data set: ADME, cell-free. The gist of the method: as §2
The target of data set [9] is Menin/Histone-lysine N-methyltransferase MLL (Homo sapiens, UniProt O00255). Briefly: Inhibition of menin-MLL1 interaction (unknown origin) incubated for 1 hr by fluorescein and Texas Red labeled MBM1 based fluorescence polarization assay. It counts as protein assay.
Menin/Histone-lysine N-methyltransferase MLL, sequence (O00255 whole entry): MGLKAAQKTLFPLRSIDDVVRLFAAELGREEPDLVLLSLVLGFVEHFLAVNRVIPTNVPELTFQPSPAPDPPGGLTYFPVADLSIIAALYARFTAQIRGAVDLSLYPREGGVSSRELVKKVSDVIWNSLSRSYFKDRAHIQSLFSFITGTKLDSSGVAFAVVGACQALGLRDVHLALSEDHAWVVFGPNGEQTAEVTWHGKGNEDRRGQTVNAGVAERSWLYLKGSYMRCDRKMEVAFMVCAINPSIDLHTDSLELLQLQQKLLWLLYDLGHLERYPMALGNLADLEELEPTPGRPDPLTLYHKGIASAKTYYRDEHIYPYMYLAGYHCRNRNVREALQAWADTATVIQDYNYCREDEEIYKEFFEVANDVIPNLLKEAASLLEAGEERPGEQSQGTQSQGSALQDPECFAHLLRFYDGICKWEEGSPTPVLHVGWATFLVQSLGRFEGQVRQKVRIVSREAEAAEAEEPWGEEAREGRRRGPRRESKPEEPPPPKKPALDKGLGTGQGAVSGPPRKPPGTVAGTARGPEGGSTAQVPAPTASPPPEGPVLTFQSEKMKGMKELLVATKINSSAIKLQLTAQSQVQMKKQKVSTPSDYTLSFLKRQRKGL
Menin/Histone-lysine N-methyltransferase MLL, sequence (Q03164 1-2718 partner limits assumed): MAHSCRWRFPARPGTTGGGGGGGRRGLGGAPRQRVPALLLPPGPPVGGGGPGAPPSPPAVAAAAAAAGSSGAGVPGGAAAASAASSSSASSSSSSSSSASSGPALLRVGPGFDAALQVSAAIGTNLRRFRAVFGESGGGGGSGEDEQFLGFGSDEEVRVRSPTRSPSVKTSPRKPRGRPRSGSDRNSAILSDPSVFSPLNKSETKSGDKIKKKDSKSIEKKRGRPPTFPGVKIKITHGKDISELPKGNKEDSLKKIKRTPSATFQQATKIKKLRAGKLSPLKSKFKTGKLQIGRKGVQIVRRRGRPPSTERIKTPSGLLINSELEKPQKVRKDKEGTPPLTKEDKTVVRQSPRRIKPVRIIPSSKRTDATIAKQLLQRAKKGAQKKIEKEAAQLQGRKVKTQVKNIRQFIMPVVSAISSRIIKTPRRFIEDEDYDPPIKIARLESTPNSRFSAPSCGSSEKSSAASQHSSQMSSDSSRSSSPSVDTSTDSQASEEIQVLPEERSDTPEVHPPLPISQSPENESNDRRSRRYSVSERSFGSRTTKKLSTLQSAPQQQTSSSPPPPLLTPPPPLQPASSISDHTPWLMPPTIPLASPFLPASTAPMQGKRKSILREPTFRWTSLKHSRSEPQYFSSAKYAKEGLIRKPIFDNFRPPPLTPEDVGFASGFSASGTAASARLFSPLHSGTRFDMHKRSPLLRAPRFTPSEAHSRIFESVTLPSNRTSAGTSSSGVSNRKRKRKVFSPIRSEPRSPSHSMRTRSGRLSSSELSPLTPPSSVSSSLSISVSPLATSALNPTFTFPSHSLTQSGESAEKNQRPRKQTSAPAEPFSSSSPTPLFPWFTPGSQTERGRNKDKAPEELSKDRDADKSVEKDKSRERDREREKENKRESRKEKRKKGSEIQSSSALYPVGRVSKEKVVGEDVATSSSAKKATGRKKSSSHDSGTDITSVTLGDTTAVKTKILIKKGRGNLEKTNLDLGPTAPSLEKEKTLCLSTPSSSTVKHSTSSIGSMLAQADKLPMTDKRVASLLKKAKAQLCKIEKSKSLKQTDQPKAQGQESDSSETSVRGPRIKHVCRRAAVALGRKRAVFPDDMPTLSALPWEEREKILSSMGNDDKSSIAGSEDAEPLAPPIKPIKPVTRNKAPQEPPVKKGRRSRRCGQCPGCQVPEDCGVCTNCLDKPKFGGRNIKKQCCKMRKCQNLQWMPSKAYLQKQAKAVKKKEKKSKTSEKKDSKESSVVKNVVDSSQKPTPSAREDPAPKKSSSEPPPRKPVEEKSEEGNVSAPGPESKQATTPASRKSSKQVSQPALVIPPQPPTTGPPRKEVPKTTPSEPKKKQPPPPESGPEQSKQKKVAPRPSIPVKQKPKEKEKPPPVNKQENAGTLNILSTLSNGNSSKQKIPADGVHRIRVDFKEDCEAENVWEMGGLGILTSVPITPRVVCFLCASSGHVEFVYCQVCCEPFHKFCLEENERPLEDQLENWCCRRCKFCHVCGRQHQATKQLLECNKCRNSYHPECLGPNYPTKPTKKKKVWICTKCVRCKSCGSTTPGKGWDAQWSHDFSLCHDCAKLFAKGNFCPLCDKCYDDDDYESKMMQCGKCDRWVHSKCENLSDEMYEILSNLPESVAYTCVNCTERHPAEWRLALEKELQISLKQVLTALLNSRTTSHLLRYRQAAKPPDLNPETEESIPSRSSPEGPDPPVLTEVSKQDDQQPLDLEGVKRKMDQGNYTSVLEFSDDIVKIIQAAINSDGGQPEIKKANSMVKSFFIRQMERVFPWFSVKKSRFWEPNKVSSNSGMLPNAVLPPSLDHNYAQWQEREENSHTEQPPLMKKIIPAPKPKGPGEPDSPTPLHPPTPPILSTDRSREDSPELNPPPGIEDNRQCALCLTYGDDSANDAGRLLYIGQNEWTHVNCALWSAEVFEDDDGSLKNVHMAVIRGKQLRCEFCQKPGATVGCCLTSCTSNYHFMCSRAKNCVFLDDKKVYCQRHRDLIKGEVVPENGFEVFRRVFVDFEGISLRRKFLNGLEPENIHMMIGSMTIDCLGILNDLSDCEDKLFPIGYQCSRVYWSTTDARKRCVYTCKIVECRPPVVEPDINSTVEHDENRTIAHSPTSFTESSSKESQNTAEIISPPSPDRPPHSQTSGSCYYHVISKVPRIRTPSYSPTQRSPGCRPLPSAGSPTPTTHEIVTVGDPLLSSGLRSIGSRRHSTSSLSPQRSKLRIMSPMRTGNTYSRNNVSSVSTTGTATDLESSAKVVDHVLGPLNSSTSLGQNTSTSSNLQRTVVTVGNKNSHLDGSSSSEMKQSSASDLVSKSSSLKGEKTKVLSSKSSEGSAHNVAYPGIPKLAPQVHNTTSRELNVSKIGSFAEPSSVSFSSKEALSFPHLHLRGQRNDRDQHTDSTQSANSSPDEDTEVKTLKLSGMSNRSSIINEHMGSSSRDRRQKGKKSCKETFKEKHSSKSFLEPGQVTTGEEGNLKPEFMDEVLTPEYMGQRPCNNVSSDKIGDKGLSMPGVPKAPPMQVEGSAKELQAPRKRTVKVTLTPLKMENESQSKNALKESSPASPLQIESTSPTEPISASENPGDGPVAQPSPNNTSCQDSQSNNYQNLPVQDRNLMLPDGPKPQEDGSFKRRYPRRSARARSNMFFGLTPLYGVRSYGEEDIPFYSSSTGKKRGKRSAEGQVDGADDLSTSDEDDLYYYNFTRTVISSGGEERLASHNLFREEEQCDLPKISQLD
Menin/Histone-lysine N-methyltransferase MLL, sequence (Q03164 2719-3969 partner limits assumed): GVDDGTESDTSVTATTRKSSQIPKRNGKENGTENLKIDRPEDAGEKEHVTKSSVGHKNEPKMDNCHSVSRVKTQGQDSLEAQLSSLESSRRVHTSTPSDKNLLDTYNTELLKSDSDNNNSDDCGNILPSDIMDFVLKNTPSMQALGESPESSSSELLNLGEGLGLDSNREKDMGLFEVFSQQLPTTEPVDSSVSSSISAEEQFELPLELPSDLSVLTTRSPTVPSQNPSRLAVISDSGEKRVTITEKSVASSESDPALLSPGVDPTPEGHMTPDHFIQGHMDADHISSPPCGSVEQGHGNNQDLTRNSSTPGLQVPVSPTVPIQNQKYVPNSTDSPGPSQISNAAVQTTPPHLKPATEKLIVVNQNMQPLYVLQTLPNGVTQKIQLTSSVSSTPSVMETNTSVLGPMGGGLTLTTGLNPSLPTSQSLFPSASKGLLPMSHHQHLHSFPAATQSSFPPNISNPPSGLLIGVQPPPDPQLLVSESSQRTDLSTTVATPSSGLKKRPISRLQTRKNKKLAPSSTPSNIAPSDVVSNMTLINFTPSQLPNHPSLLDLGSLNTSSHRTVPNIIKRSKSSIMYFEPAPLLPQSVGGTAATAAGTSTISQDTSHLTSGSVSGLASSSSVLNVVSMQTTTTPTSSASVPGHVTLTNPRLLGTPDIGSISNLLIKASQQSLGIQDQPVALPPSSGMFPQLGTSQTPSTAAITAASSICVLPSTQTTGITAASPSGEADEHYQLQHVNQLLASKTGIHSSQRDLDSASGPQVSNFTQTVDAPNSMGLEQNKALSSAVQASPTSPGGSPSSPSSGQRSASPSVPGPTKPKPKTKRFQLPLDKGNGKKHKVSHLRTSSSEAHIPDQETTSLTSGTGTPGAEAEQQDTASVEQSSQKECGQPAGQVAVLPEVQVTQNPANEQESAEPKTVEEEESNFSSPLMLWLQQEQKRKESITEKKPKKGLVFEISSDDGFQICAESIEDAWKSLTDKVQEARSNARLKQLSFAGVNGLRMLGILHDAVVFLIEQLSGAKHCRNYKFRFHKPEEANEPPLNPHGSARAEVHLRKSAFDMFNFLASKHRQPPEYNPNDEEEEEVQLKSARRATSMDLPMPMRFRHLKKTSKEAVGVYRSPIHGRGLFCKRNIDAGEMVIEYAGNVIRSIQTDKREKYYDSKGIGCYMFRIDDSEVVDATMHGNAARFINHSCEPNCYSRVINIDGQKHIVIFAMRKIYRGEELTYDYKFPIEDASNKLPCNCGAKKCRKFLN
Another data set concerns MV4-11. Briefly: Growth inhibition of human MV4-11 cells. Type of data set: functional.
The nature of data set [10]: Drug level in rat hepatic S9 fraction treated with compound 10b assessed as compound formation. Type of data set: ADME, tissue-based, Liver.

As usually defined, the clearance is the volume of plasma or blood freed of the substance per unit of time. The term half-life denotes the time needed for the level to fall by half in the phase considered. A low value points to fast loss. What is called fraction unbound is the share of the substance not bound to proteins or other matrix. The low end stands for little free substance, the high end for much free substance. As a reminder, the IC50 is the point on the concentration scale where inhibition reaches its midpoint. High values mean a need for much substance, low ones inhibition by little substance. The term GI50 denotes the concentration at which growth is held to half of that of the control.

Turning to `N#Cc1ccc(OCCCN2CCC(C(O)(c3ccccc3)C3CCCC3)CC2)cc1` (stereo unspecified), the clearance in [1] was 40 mL/min/kg. Further, the Vd in [2] stood at 2.9 L/kg. Further, the values for the CLint scaled in data set [3] and in [5] were 919 mL/min/kg and 124 mL/min/kg, respectively. The half-life in data set [4] is 1.6 h. Further, the fraction unbound in data set [6] stood at 0.013; in data set [7], 0.004.
For `N#Cc1ccc(OCCCN2CCC(C(O)(c3nccs3)C3CCCC3)CC2)cc1` (stereo unspecified), the CLint scaled in data set [3] was determined as 558 mL/min/kg; in data set [5], 77.4 mL/min/kg. The fraction unbound in data set [6] is 0.192; in data set [7], 0.117.
In turn, `N#Cc1ccc(OCCCN2CCC(C(O)(c3cccc(F)c3)c3nccs3)CC2)cc1` (stereo unspecified) gave a clearance in data set [1] of 32 mL/min/kg. Moreover, the Vd in data set [2] turned out to be 7.2 L/kg. For the same compound, the CLint scaled in [3] worked out at 273 mL/min/kg; in data set [5], 69 mL/min/kg. For the same compound, the half-life in data set [4] was 2.8 h. In addition, the unbound share (fraction unbound) in [8] was 0.108; in data set [7], 0.04. For the same compound, in data set [9], the IC50 turned out to be 460 nM.
As for `NS(=O)(=O)c1ccc(OCCCN2CCC(C(O)(c3cccc(F)c3)c3nccs3)CC2)cc1` (stereo unspecified), the clearance in data set [1] was 26 mL/min/kg. Besides, the Vd in data set [2] stood at 4.4 L/kg. Further, the figures for the CLint scaled in data set [3] and in data set [5] were 206 mL/min/kg and 50 mL/min/kg, respectively. The half-life in data set [4] was 1.4 h. The fraction unbound worked out at 0.166 in data set [6], 0.322 in [8] and 0.17 in data set [7].
In the case of `CC1(C)CN=C(N2CCN(c3ncnc4sc(CC(F)(F)F)cc34)CC2)S1`, the concentration for 50% growth inhibition (GI50) in the data set with MV4-11 worked out at 3000 nM.
In the case of `O[C@](c1cccc(F)c1)(c1ccccn1)C1CCNCC1`, the Drug metabolism entry in data set [10] is on record as “metabolite_detected”.
In data set [1], `NS(=O)(=O)c1ccc(OCCCN2CCC(C(O)(c3ccccn3)C3CCCC3)CC2)cc1` (racemic) showed a clearance of 293 mL/min/kg. In addition, in data set [2], the Vd was found to be 4.3 L/kg. Besides, the CLint scaled in data set [3] turned out to be 271 mL/min/kg; in data set [5], 16.2 mL/min/kg. The same compound gave a half-life in data set [4] of 0.2 h. The fraction unbound in data set [6] is 0.342; in data set [7], 0.291.
